In PubChem BioAssay:
Values without a mark were called inactive. Results filed as inconclusive are left out. The source made the active and inactive calls.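 How the source made its calls, unless noted: active means growth inhibition above 25% in both replicates, a cutoff set 3 SD above the mean; inconclusive means above 25% in only one replicate; inactive means the rest.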

Legend:
[1] = S. cerevisiae growth inhibition in permissive medium (OD615), pilot counter-assay for S. cerevisiae lifespan shortening project, permissive growth control (AID 705); settings: OD615, 24 h, at 10 µM, stronger effect = higher value
How it was run: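 Test system: Saccharomyces cerevisiae strain carrying genetically modified DeaD replicative-lifespan system; buffer or medium: SC raffinose/galactose permissive medium; dosing: one dose 10 µM, DMSO 0.25% final; times: 24 h exposure, 30 °C; measured by: OD at 615 nm; read-out basis: growth inhibition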

[2] = S. cerevisiae growth inhibition in restrictive medium, OD615, pilot screen, restrictive growth control, yeast lifespan reduction project (AID 706;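 active means growth inhibition above a set limit, 3 SD over mean compound inhibition, in both replicates, cut at about 43% in these data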;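 further: modified DeaD lifespan yeast strain shifted to restrictive glucose medium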); settings: OD615, 48 h, at 10 µM, stronger effect = higher value
How it was run: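 material = engineered S. cerevisiae DeaD strain | buffer or medium = glucose-based CSMM-D restrictive medium | dosing = one concentration, 10 µM final, 0.25% DMSO | schedule = 4 h pre-growth plus 48 h compound exposure, 30 °C | detection = OD615 absorbance reading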

[3] = doxorubicin toxicity protection in MRP-1 cells – H69AR cells, CellTiter-Glo, duplicate, MRP-1 activator project, pilot screen (AID 807;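 active means viability increase at or above a cutoff of the median across tested compounds plus 3 SD, cut at about 8.5% in these data, passing the limit was not always enough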;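 further: compound pretreatment 18-22 h then 72 h combined with doxorubicin; 0% = doxorubicin alone and 100% = vehicle without doxorubicin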); settings: H69AR viability with doxorubicin, CellTiter-Glo luminescence; at 10 µM; stronger effect = higher value
[4] = viability of HCT116 without oncogenic beta-catenin – human colon tumor cells, pilot screen (AID 823;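 active means cell viability at or below a set limit in both duplicate runs, the limit being the all-compound median minus 4 SD, cut at about 23% in these data, passing the limit was not always enough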;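 further: 0% = wells killed by 20 µM Hyamine and 100% = untreated DMSO cell wells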); settings: HCT116 beta-catenin knockout viability, CellTiter-Glo, 60 h; at 10 µM; stronger effect = lower value
[5] = viability of PTEN-null HCT116 cells – cell-based, HCT116 clonal line, CellTiter-Glo, pilot screen (AID 824;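 active means viability at or below 27.92% in each of two runs, the all-compound median minus 4 SD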;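 further: 0% = 20 µM Hyamine control and 100% = vehicle cell control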); settings: HCT116 PTEN-deleted viability, 60 h, at 10 µM, stronger effect = lower value
[6] = RAM pathway blockade in budding yeast – dse1pr::URA3 reporter, 5-FOA selection, pilot screen (AID 869;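 active means inhibition over a set limit, the all-compound mean plus 3 SD, in both replicate runs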;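 further: 0% = DMSO wells with no growth and 100% = 10 µM 1-NA-PP1 with full growth; RAM network block rescues cells from 5-FOA so hits raise OD615 growth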); settings: S. cerevisiae dse1pr::URA3 5-FOA growth, OD615, 2 d; at 10 µM; stronger effect = higher value; strain carries analog-sensitive mutant Cbk1 kinase
[7] = RAM signaling pathway blockade in yeast – S. cerevisiae, Pdr1DBD-CYC8 efflux-inhibited sensitized strain, primary screen (AID 1298;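 active means RAM network inhibition above 8.4% in each of two replicates, 3 SD over the compound average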;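 further: 0% = DMSO untreated cells without growth and 100% = 10 µM 1-NA-PP1 full growth; higher means more yeast growth rescued from 5-FOA killing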); settings: S. cerevisiae cbk1-as DSE1-URA3 strain, 5-FOA growth OD615, 2 d; at 50 µM; stronger effect = higher value

## O=C(CSc1nnc2sc3ccccc3n12)NCc1ccc2c(c1)OCO2
[1]
  growth inhibition: 1.77%
[2]
  growth inhibition: 20.7%
[3]
  viability increase: -1.52%
[4]
  viability: 104%
[5]
  viability: 101%
[6]
  inhibition: 0.245%
[7]
  RAM network inhibition: 4.54%

## CC(=O)Nc1c2c(nn1-c1cccc(Cl)c1)CS(=O)C2 (stereo unspecified)
[1]
  growth inhibition: 3.89%
[2]
  growth inhibition: -5.49%
[3]
  viability increase: -0.33%
[4]
  viability: 94.1%
[5]
  viability: 100%
[6]
  inhibition: 1.38%
[7]
  RAM network inhibition: 0.11%

## CCC(CO)Nc1ncnc2c1cnn2-c1ccc(OC)cc1 (stereo unspecified)
[1]
  growth inhibition: -7.48%
[2]
  growth inhibition: -7.47%
[3]
  viability increase: 0.37%
[4]
  viability: 104%
[5]
  viability: 101%
[6]
  inhibition: 2.01%
[7]
  RAM network inhibition: -1.98%

## Cc1[nH]n(-c2ccccc2)c(=O)c1S(=O)(=O)c1ccccc1
[1]
  growth inhibition: -0.29%
[2]
  growth inhibition: -3.15%
[3]
  viability increase: 0.62%
[4]
  viability: 102%
[5]
  viability: 98.7%
[6]
  inhibition: 0.08%
[7]
  RAM network inhibition: 2.99%

## Cc1cc(OCC(=O)N(C)C)c2c(-c3ccccc3)cc(=O)oc2c1
[1]
  growth inhibition: -3.89%
[2]
  growth inhibition: 2.71%
[3]
  viability increase: -3.03%
[4]
  viability: 97.4%
[5]
  viability: 94.7%
[6]
  inhibition: 0.915%
[7]
  RAM network inhibition: 5.21%

## O=S(=O)(c1ccccc1)n1ccc2ccccc21
[1]
  growth inhibition: -3%
[2]
  growth inhibition: 5.11%
[3]
  viability increase: -5.11%
[4]
  viability: 87.4%
[5]
  viability: 89.1%
[6]
  inhibition: 0.255%
[7]
  RAM network inhibition: 6.25%

## CCCCn1c(CN2CCOCC2)nc2c1c(=O)n(C)c(=O)n2C
[1]
  growth inhibition: -1.51%
[2]
  growth inhibition: -7.03%
[3]
  viability increase: -1.72%
[4]
  viability: 93.8%
[5]
  viability: 89.6%
[6]
  inhibition: 0.375%
[7]
  RAM network inhibition: 2.4%

## COC(=O)c1nc2cc(C)ccn2c1F
[1]
  growth inhibition: 0.67%
[2]
  growth inhibition: 0.595%
[3]
  viability increase: -1.42%
[4]
  viability: 105%
[5]
  viability: 94.3%
[6]
  inhibition: 2.7%
[7]
  RAM network inhibition: 0.79%

## CCCc1ccc(OCC(O)CN2CCN(c3ccccc3)CC2)cc1 (stereo unspecified)
[1]
  growth inhibition: 4.55%
[2]
  growth inhibition: 3.57%
[3]
  viability increase: -0.47%
[4]
  viability: 83%
[5]
  viability: 81.6%
[6]
  inhibition: 0.325%
[7]
  RAM network inhibition: 1.55%

## CCN(C(=O)c1sc(N)c(C#N)c1C)C1CCCCC1
[1]
  growth inhibition: -1.28%
[2]
  growth inhibition: -0.585%
[3]
  viability increase: 0.43%
[4]
  viability: 92.1%
[5]
  viability: 91.6%
[6]
  inhibition: 1.5%
[7]
  RAM network inhibition: 0.01%

## CCCC1(C(=O)O)NC(c2ccc(OC)cc2O)C2C(=O)N(c3ccc(OC)cc3)C(=O)C21 (stereo unspecified)
[1]
  growth inhibition: -7.46%
[2]
  growth inhibition: 1.98%
[3]
  viability increase: -0.54%
[4]
  viability: 95.8%
[5]
  viability: 91.6%
[6]
  inhibition: 1.48%
[7]
  RAM network inhibition: 2.34%

## COCCn1c(=O)[nH]c2cc(C(=O)NCCN3CCN(c4ccccc4)CC3)ccc2c1=O
[1]
  growth inhibition: -5.1%
[2]
  growth inhibition: 7.77%
[3]
  viability increase: -0.22%
[4]
  viability: 92.5%
[5]
  viability: 93.2%
[6]
  inhibition: 1.11%
[7]
  RAM network inhibition: 3.35%

## CC(C)C(=O)N1CCN(c2ccccc2N)CC1
[1]
  growth inhibition: -9.49%
[2]
  growth inhibition: -20.2%
[3]
  viability increase: -1.42%
[4]
  viability: 102%
[5]
  viability: 95.8%
[6]
  inhibition: 1.55%
[7]
  RAM network inhibition: 1.34%

## COc1ccc(C2C(C(=O)N3CCCCC3)c3ccccc3C(=O)N2C)cc1 (stereo unspecified)
[1]
  growth inhibition: -2.93%
[2]
  growth inhibition: -8.27%
[3]
  viability increase: -2.9%
[4]
  viability: 92.3%
[5]
  viability: 91.2%
[6]
  inhibition: 0.375%
[7]
  RAM network inhibition: 2.69%

## O=C(N[C@@H](Cc1ccccc1)C(=O)O)c1cccnc1
[1]
  growth inhibition: -5.99%
[2]
  growth inhibition: -10.1%
[3]
  viability increase: 0.01%
[4]
  viability: 96.1%
[5]
  viability: 96.2%
[6]
  inhibition: 2.62%
[7]
  RAM network inhibition: 6.61%

## CC1CCN(c2nc3c(c(=O)n(C)c(=O)n3C)n2CCSc2ncccn2)CC1
[1]
  growth inhibition: -3.47%
[2]
  growth inhibition: -3.19%
[3]
  viability increase: -0.04%
[4]
  viability: 99.1%
[5]
  viability: 96.3%
[6]
  inhibition: 1.61%
[7]
  RAM network inhibition: 2.44%

## O=S(=O)(c1cc(Cl)ccc1Cl)N1CCN(Cc2ccc3c(c2)OCO3)CC1
[1]
  growth inhibition: -18.5%
[2]
  growth inhibition: -8.86%
[3]
  viability increase: 0.21%
[4]
  viability: 94.8%
[5]
  viability: 83.7%
[6]
  inhibition: 0.37%
[7]
  RAM network inhibition: 2.23%

## Cc1nc2ccc(N)cc2s1
[1]
  growth inhibition: -15.7%
[2]
  growth inhibition: -13.4%
[3]
  viability increase: -2.73%
[4]
  viability: 109%
[5]
  viability: 112%
[6]
  inhibition: 0.07%
[7]
  RAM network inhibition: 1.25%

## COc1ccc(NC(=O)N(CCC(C)C)C(C)c2ccccn2)c(OC)c1 (stereo unspecified)
[1]
  growth inhibition: -5%
[2]
  growth inhibition: 7.73%
[3]
  viability increase: -3.52%
[4]
  viability: 79.2%
[5]
  viability: 85.6%
[6]
  inhibition: 1.11%
[7]
  RAM network inhibition: 3.79%

## COc1ccc(S(=O)(=O)NCc2cn3c(C)csc3n2)cc1F
[1]
  growth inhibition: -21%
[2]
  growth inhibition: -8.7%
[3]
  viability increase: 0.05%
[4]
  viability: 94.1%
[5]
  viability: 93.3%
[6]
  inhibition: 0.86%
[7]
  RAM network inhibition: -0.48%

## c1nc(N2CCNCC2)c2sc3nc(N4CCOCC4)c4c(c3c2n1)CCC4
[1]
  growth inhibition: -0.055%
[2]
  growth inhibition: 6.55%
[3]
  viability increase: -6.75%
[4]
  viability: 2.54% (active)
[5]
  viability: 1.69% (active)
[6]
  inhibition: 2.3%
[7]
  RAM network inhibition: 7.31%

## O=C(CSc1ccc2c(c1)OCCO2)NC(=O)NC1CCCC1
[1]
  growth inhibition: -2.04%
[2]
  growth inhibition: 2.58%
[3]
  viability increase: -1.38%
[4]
  viability: 87.7%
[5]
  viability: 91.3%
[6]
  inhibition: 0.535%
[7]
  RAM network inhibition: -1.28%

## Cc1ccccc1C(=O)Nc1ccc2nc3n(c(=O)c2c1)CCC3
[1]
  growth inhibition: -2.17%
[2]
  growth inhibition: 0.31%
[3]
  viability increase: 0.79%
[4]
  viability: 106%
[5]
  viability: 104%
[6]
  inhibition: 0.085%
[7]
  RAM network inhibition: 4.34%

## CCOC(=O)N1CCN(C(=O)CSc2nnc(-c3ccc(C)c(C)c3)o2)CC1
[1]
  growth inhibition: -1.67%
[2]
  growth inhibition: 1.73%
[3]
  viability increase: -2.44%
[4]
  viability: 111%
[5]
  viability: 97.4%
[6]
  inhibition: 2.31%
[7]
  RAM network inhibition: 4.67%

## O=C(c1cc(-c2ccc(Cl)c(Cl)c2)on1)N1CCCC1
[1]
  growth inhibition: -5.55%
[2]
  growth inhibition: 0.315%
[3]
  viability increase: 4.2%
[4]
  viability: 111%
[5]
  viability: 102%
[6]
  inhibition: 1.99%
[7]
  RAM network inhibition: 1.27%

## CCC(C)NC(=O)C1CCN(S(=O)(=O)c2cccc3cccnc23)CC1 (stereo unspecified)
[1]
  growth inhibition: -3.39%
[2]
  growth inhibition: 1.06%
[3]
  viability increase: 0.26%
[4]
  viability: 108%
[5]
  viability: 101%
[6]
  inhibition: 2.05%
[7]
  RAM network inhibition: 4.76%

## COc1ccc(-c2nc3cnccn3c2Nc2ccc3c(c2)OCO3)cc1
[1]
  growth inhibition: -10.7%
[2]
  growth inhibition: 3.96%
[3]
  viability increase: -6.6%
[4]
  viability: 70.9%
[5]
  viability: 62.8%
[6]
  inhibition: -0.105%
[7]
  RAM network inhibition: 0.16%

## Cc1ccccc1-c1nc(CS(=O)CC(=O)NCCN2CCOCC2)c(C)o1 (stereo unspecified)
[1]
  growth inhibition: 0.43%
[2]
  growth inhibition: 1.41%
[3]
  viability increase: -1.4%
[4]
  viability: 101%
[5]
  viability: 91.2%
[6]
  inhibition: 1.11%
[7]
  RAM network inhibition: 9.97%

## Cc1cccc(NC(=O)CCNS(=O)(=O)c2cccc3nsnc23)c1
[1]
  growth inhibition: -7.62%
[2]
  growth inhibition: -12.6%
[3]
  viability increase: -2.32%
[4]
  viability: 94.5%
[5]
  viability: 90.7%
[6]
  inhibition: 1.34%
[7]
  RAM network inhibition: 1.66%

## COc1ccc(OC)c(NC2c3ccccc3C(=O)N2Cc2ccc3c(c2)OCO3)c1 (stereo unspecified)
[1]
  growth inhibition: -0.33%
[2]
  growth inhibition: -3.93%
[3]
  viability increase: -0.47%
[4]
  viability: 98%
[5]
  viability: 90%
[6]
  inhibition: 0.2%
[7]
  RAM network inhibition: 5.4%

## O=c1[nH]c2ccccc2n1Cc1ccc(F)cc1
[1]
  growth inhibition: -5.88%
[2]
  growth inhibition: -4.46%
[3]
  viability increase: 1.93%
[4]
  viability: 96.6%
[5]
  viability: 92.4%
[6]
  inhibition: 1.71%
[7]
  RAM network inhibition: -0.05%

## CCOc1ccc(NC(=O)N(C2CCCCC2)C2CCN(C(C)=O)CC2)cc1
[1]
  growth inhibition: -8.37%
[2]
  growth inhibition: 6.87%
[3]
  viability increase: -0.8%
[4]
  viability: 102%
[5]
  viability: 100%
[6]
  inhibition: 0.795%
[7]
  RAM network inhibition: 3.05%

## CCCc1nnc(NC(=O)CCC(=O)O)s1
[1]
  growth inhibition: -4.72%
[2]
  growth inhibition: -1.89%
[3]
  viability increase: -1.02%
[4]
  viability: 92.8%
[5]
  viability: 95.4%
[6]
  inhibition: 0.765%
[7]
  RAM network inhibition: 0%
